Test results from ChEMBL document CHEMBL1122058, “Agents for the treatment of brain injury. 1. (Aryloxy)alkanoic acids” (J Med Chem, 1982).
Values belong to the compound of their own block, whether it stands above or below them. Activity calls are given as the source filed them. No cut-off for these calls is given here.

Columns and labels:
[1] = Dissociation constant (pKa) (determined in 30% EtOH); assay type: physicochemical
[2] = Distribution coefficient (D %) between octanol and buffer of pH 7.4; assay type: physicochemical; conditions: octanol/water
Felis catus [3] = species on record: Felis catus; assay: In vitro inhibition of HCO3- stimulated swelling in cat cerebrocortical tissue slice; assay type: functional; conditions: read-out: I 50
In short: (§1)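 Cat cerebral cortex slices (~150 mg, 0.5 mm) incubated aerobically 60 min at 37 °C in K+-rich (27 mM) Hepes-buffered saline-glucose with test compound as Na salt. HCO3- (NaHCO3 or TEAB) added from sidearm at 20 min to 10 mM final; HCO3- flasks gassed with 2.5% CO2/97.5% O2. Swelling by reweighing; Na+/K+ by flame photometry, Cl- by amperometric titration. Units: per g initial fresh weight; means ± SE, Student's t test.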

Canis familiaris [4] = species on record: Canis familiaris; assay: Relative salidiuretic efficacy was scored in dog; inactive; assay type: functional, organism-based; conditions: Canis lupus familiaris; Urine
Pan troglodytes [5] = species on record: Pan troglodytes; assay: Relative salidiuretic efficacy was scored in chimpanzee; moderate; assay type: functional, organism-based; conditions: Urine
Canis familiaris [6] = species on record: Canis familiaris; assay: Relative salidiuretic efficacy was scored in dog; Marginal; assay type: functional, organism-based; conditions: Canis lupus familiaris; Urine
Rattus norvegicus [7] = species on record: Rattus norvegicus; assay: Relative salidiuretic efficacy was scored in Rat; Marginal; assay type: functional, organism-based; conditions: Urine
Felis catus [8] = species on record: Felis catus; assay: In vitro inhibition of HCO3- stimulated swelling in cat cerebrocortical tissue slice; At no concentration was swelling inhibited 100%; assay type: functional; conditions: read-out: I 50; in short: as §1
Rattus norvegicus [9] = species on record: Rattus norvegicus; assay: Relative salidiuretic efficacy was scored in Rat; weak; assay type: functional, organism-based; conditions: Urine
Canis familiaris [10] = species on record: Canis familiaris; assay: Relative salidiuretic efficacy was scored in dog; moderate; assay type: functional, organism-based; conditions: Canis lupus familiaris; Urine
Homo sapiens [11] = species on record: Homo sapiens; assay: Relative salidiuretic efficacy was scored in human; moderate; assay type: functional, organism-based; conditions: Urine
Pan troglodytes [12] = species on record: Pan troglodytes; assay: Relative salidiuretic efficacy was scored in chimpanzee; weak; assay type: functional, organism-based; conditions: Urine
Pan troglodytes [13] = species on record: Pan troglodytes; assay: Relative salidiuretic efficacy was scored in chipanze; weak; assay type: functional, organism-based; conditions: Urine
Felis catus [14] = species on record: Felis catus; assay: (§2) Evaluated for Potassium ion content of Cerebrocortical slices in cat with out additions; assay type: functional; in short: as §1
Felis catus [15] = species on record: Felis catus; assay: (§3) Evaluated for chloride ion content of Cerebrocortical slices in cat with out additions; assay type: functional; in short: as §1
Felis catus [16] = species on record: Felis catus; assay: Evaluated for Potassium ion content of Cerebrocortical slices in cat with addition of Sodium Bicarbonate (NaHCO3).; assay type: functional; in short: as §1
Felis catus [17] = species on record: Felis catus; assay: Evaluated for chloride ion content of Cerebrocortical slices in cat with addition of Sodium Bicarbonate (NaHCO3).; assay type: functional; in short: as §1
Felis catus [18] = species on record: Felis catus; assay: as §2; assay type: functional; in short: as §1; remark: listed apart in the source
Felis catus [19] = species on record: Felis catus; assay: Evaluated for Sodium ion content of Cerebrocortical slices in cat with addition of Triethylammonium Bicarbonate (TEAB).; assay type: functional; in short: as §1
Felis catus [20] = species on record: Felis catus; assay: In vitro inhibition of tissue swelling of Cerebrocortical slices from cat with addition of Triethylammonium Bicarbonate (TEAB).; assay type: functional; in short: as §1
Felis catus [21] = species on record: Felis catus; assay: In vitro inhibition of tissue swelling of Cerebrocortical slices from cat with out additions; assay type: functional; in short: as §1
Rattus norvegicus [22] = species on record: Rattus norvegicus; assay: Relative salidiuretic efficacy was scored in Rat; moderate; assay type: functional, organism-based; conditions: Urine
Felis catus [23] = species on record: Felis catus; assay: Evaluated for Potassium ion content of Cerebrocortical slices in cat with addition of Triethylammonium Bicarbonate (TEAB).; assay type: functional; in short: as §1
[24] = Compound was tested for bicarbonate stimulated swelling of Cerebrocortical slices from cat with addition of Triethylammonium Bicarbonate (TEAB) (in vitro); assay type: functional; in short: as §1
Felis catus [25] = species on record: Felis catus; assay: Evaluated for Sodium ion content of Cerebrocortical slices in cat with addition of Sodium Bicarbonate (NaHCO3).; assay type: functional; in short: as §1
Felis catus [26] = species on record: Felis catus; assay: In vitro inhibition of tissue swelling of Cerebrocortical slices from cat with out additions
Felis catus [27] = species on record: Felis catus; assay: In vitro inhibition of tissue swelling of Cerebrocortical slices from cat with addition of Sodium Bicarbonate (NaHCO3).; assay type: functional; in short: as §1
Felis catus [28] = assay: Mortality of animals recorded as the number of animals dead out of the total animals (42) taken for the study at dose 1 mg/kg; assay type: functional
In short: (§4)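 Adult conditioned cats (2.5–4 kg) under iv methohexital (13.25 mg/kg, plus 2.75 mg/kg if needed) received machine-induced acceleration/deceleration head injury. Forty min later they were paralysed with gallamine and ventilated with 6% O2/94% N2 for 60 min (arterial pO2 23 ± 1 torr). Drug was given iv 20 min post-injury, before hypoxemia. Mortality was scored as dead/total, chi-square tested.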

[29] = Compound was tested for bicarbonate stimulated swelling of Cerebrocortical slices from cat with addition of Sodium Bicarbonate (NaHCO3) (in vitro); in short: as §1
Felis catus [30] = species on record: Felis catus; assay: Evaluated for Sodium ion content of Cerebrocortical slices in cat with out additions
Felis catus [31] = species on record: Felis catus; assay: as §3; assay type: functional; in short: as §1; remark: listed apart in the source
Felis catus [32] = species on record: Felis catus; assay: Evaluated for Sodium ion content of Cerebrocortical slices in cat with out additions; assay type: functional; in short: as §1
Felis catus [33] = species on record: Felis catus; assay: Evaluated for chloride ion content of Cerebrocortical slices in cat with addition of Triethylammonium Bicarbonate (TEAB).; assay type: functional; in short: as §1
Felis catus [34] = assay: Mortality of animals recorded as the number of animals dead out of the total animals (22) taken for the study at dose 1 mg/kg; assay type: functional; in short: as §4
Rattus norvegicus [35] = species on record: Rattus norvegicus; assay: Relative salidiuretic efficacy was scored in Rat; very marked; assay type: functional, organism-based; conditions: Urine
Pan troglodytes [36] = species on record: Pan troglodytes; assay: Relative salidiuretic efficacy was scored in chimpanzee; very marked; assay type: functional, organism-based; conditions: Urine
Canis familiaris [37] = species on record: Canis familiaris; assay: Relative salidiuretic efficacy was scored in dog; marked; assay type: functional, organism-based; conditions: Canis lupus familiaris; Urine
Homo sapiens [38] = species on record: Homo sapiens; assay: Relative salidiuretic efficacy was scored in human; very marked; assay type: functional, organism-based; conditions: Urine
Felis catus [39] = assay: Mortality of animals recorded as the number of animals dead out of the total animals (16) taken for the study at dose 1 mg/kg given q.i.d.; assay type: functional
Canis familiaris [40] = species on record: Canis familiaris; assay: Relative salidiuretic efficacy was scored in dog; very marked; assay type: functional, organism-based; conditions: Canis lupus familiaris; Urine
Felis catus [41] = assay: Mortality of animals recorded as the number of animals dead out of the total animals (39) taken for the study at dose 1 mg/kg; assay type: functional; in short: as §4

Compound: CC1(C2CCCC2)Cc2cc(OC3(C(=O)O)CCC3)c(Cl)c(Cl)c2C1=O (racemic)
pKa [1]: 3.8
IC50 (Felis catus [8]): 1 µM
Distribution [2]: 98.6%

Compound: O=C(O)COc1cc2c(c(Cl)c1Cl)C(=O)C(C1CCCC1)C2 (racemic)
pKa [1]: 3.9
Relative salidiuretic activity (Canis familiaris [10]): moderate
Relative salidiuretic activity (Homo sapiens [11]): moderate
Relative salidiuretic activity (Rattus norvegicus [9]): moderate
Distribution [2]: 83%
IC50 (Felis catus [3]): 10 µM
Relative salidiuretic activity (Pan troglodytes [12]): moderate

Compound: O=C(O)COc1cc2c(c(Cl)c1Cl)C(=O)C(CC1CCCC1)C2 (racemic)
pKa [1]: 3.8
Relative salidiuretic activity (Pan troglodytes [13]): Marginal
Relative salidiuretic activity (Rattus norvegicus [9]): Marginal
Relative salidiuretic activity (Canis familiaris [6]): Marginal
Distribution [2]: 97%
IC50 (Felis catus [3]): 0.01 µM

Compound: CC1(C2CCCC2)Cc2cc(OCC(=O)O)c(Cl)c(Cl)c2C1=O (racemic)
Relative salidiuretic activity (Pan troglodytes [5]): marked
pKa [1]: 3.9
Activity (Felis catus [14]): 94.4 µM/g
Relative salidiuretic activity (Canis familiaris [10]): marked
Activity (Felis catus [15]): 89.9 µM/g
Activity (Felis catus [16]): 97.1 µM/g
Relative salidiuretic activity (Homo sapiens [11]): marked
Activity (Felis catus [17]): 98.2 µM/g
Activity (Felis catus [18]): 93.5 µM/g
Activity (Felis catus [19]): 118.8 µM/g
Tissue swelling (Felis catus [20]): 293 µL/g
Tissue swelling (Felis catus [21]): 179 µL/g
Relative salidiuretic activity (Rattus norvegicus [22]): marked
Activity (Felis catus [23]): 91.4 µM/g
Activity [24]: 100
Activity (Felis catus [25]): 116.3 µM/g
Tissue swelling (Felis catus [26]): 170 µL/g
Tissue swelling (Felis catus [27]): 268 µL/g
Mortality (Felis catus [28]): 11
Activity [29]: 100
Distribution [2]: 90%
IC50 (Felis catus [3]): 0.2 µM
Activity (Felis catus [30]): 100.4 µM/g
Activity (Felis catus [31]): 90.2 µM/g
Activity (Felis catus [32]): 101.6 µM/g
Activity (Felis catus [33]): 104.8 µM/g

Compound: CC1(c2ccccc2)Cc2cc(OCC(=O)O)c(Cl)c(Cl)c2C1=O (racemic) [INDACRINONE]
pKa [1]: 3.7
Mortality (Felis catus [34]): 8
Relative salidiuretic activity (Rattus norvegicus [35]): marked
Relative salidiuretic activity (Pan troglodytes [36]): marked
Relative salidiuretic activity (Canis familiaris [37]): marked
Distribution [2]: 84%
IC50 (Felis catus [3]): 1 µM
Relative salidiuretic activity (Homo sapiens [38]): marked

Compound: CC(=O)Nc1nnc(S(N)(=O)=O)s1 [ACETAZOLAMIDE]
Distribution [2]: 22%
IC50 (Felis catus [3]): 2000 µM
Mortality (Felis catus [39]): 8

Compound: C=C(CC)C(=O)c1ccc(OCC(=O)O)c(Cl)c1Cl [ETHACRYNIC ACID]
Relative salidiuretic activity (Canis familiaris [40]): Marginal
Mortality (Felis catus [41]): 14
Relative salidiuretic activity (Pan troglodytes [36]): Marginal
Distribution [2]: 61%
IC50 (Felis catus [3]): 1 µM
Relative salidiuretic activity (Homo sapiens [38]): Marginal
Relative salidiuretic activity (Rattus norvegicus [7]): Marginal

Compound: NS(=O)(=O)c1cc(C(=O)O)c(NCc2ccco2)cc1Cl [FUROSEMIDE]
Relative salidiuretic activity (Canis familiaris [40]): Active
Relative salidiuretic activity (Rattus norvegicus [35]): Active
Relative salidiuretic activity (Pan troglodytes [36]): Active
Distribution [2]: 28%
IC50 (Felis catus [3]): 10 µM
Relative salidiuretic activity (Homo sapiens [38]): Active

More lines, main results first:

pKa [1]: 6.3
Distribution [2]: 99.5%
IC50 (Felis catus [3]): > 100 µM
Compound: CC1(Cc2ccccc2)Cc2cc(OCCCC(=O)O)c(Cl)c(Cl)c2C1=O (racemic)

pKa [1]: 6.4
Distribution [2]: 99%
Compound: CC1(c2ccccc2)Cc2cc(OCCCC(=O)O)c(Cl)c(Cl)c2C1=O (racemic)
Relative salidiuretic activity (Canis familiaris [4]): inactive

pKa [1]: 6.2
Distribution [2]: 100%
IC50 (Felis catus [3]): > 10 µM
Compound: CC1(C2CCCC2)Cc2cc(OCc3ccc(C(=O)O)cc3)c(Cl)c(Cl)c2C1=O (racemic)

pKa [1]: 3.8
Distribution [2]: 91%
IC50 (Felis catus [3]): 0.001 µM
Compound: CC1(Cc2ccccc2)Cc2cc(OCC(=O)O)c(Cl)c(Cl)c2C1=O (racemic)
Relative salidiuretic activity (Pan troglodytes [5]): Marginal
Relative salidiuretic activity (Canis familiaris [6]): Marginal
Relative salidiuretic activity (Rattus norvegicus [7]): Marginal

pKa [1]: 3.9
Distribution [2]: 99%
IC50 (Felis catus [3]): 0.003 µM
Compound: CCCCC1(C2CCCC2)Cc2cc(OCC(=O)O)c(Cl)c(Cl)c2C1=O (racemic)
Relative salidiuretic activity (Rattus norvegicus [9]): weak

pKa [1]: 3.8
Distribution [2]: 98.7%
IC50 (Felis catus [3]): > 0.01 µM
Compound: CCC1(C2CCCC2)Cc2cc(OCCCC(=O)O)c(Cl)c(Cl)c2C1=O (racemic)
Relative salidiuretic activity (Rattus norvegicus [7]): Marginal
